High-throughput results as filed in PubChem BioAssay.
TbMetRS inhib – blocks T. brucei methionyl-tRNA synthetase activity; purified T. brucei MetRS, ATP depletion, Kinase-Glo luminescence; inhibition, % at 11.9 µM; 0.4% of 360,000 active; AID 624268;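 active = inhibition above a per-plate cutoff of the control wells' mean inhibition plus 3 SD, cut at about 5.5% in these data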;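 also: 0% = DMSO wells median and 100% = median of wells with control inhibitor compound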
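Material: parasite MetRS enzyme / Replication: singlicate, one well per compound / Signal: luminescence of leftover ATP / Schedule: 2 h aminoacylation at 25 °C after 15 min preincubation / Medium: HEPES-MgCl2-KCl buffer plus DTT, spermine, BSA, pyrophosphatase / Doses: 11.9 µM single point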
14-3-3 Bad PPI – disrupts binding of bovine 14-3-3 zeta to phospho-Bad peptide; P63103; TR-FRET 14-3-3zeta/Dy647-pBad peptide displacement, 1 h; inhibition, % at 21.7 µM; 0.71% of 220,000 active; AID 781;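 active = inhibition above about 70%, limit read from the data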;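 also: 0% = full 14-3-3 plus peptide FRET controls and 100% = background without 14-3-3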
p97 inhibitor – blocks human p97 ATPase activity; recombinant p97 ATPase, Kinase-Glo ATP luminescence, 3 h; inhibition, % at 8 µM; 0.42% of 220,000 active; AID 1481;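 also: 0% = DMSO vehicle and 100% = wells lacking enzyme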
Target sequence (P55072 whole entry, looked up): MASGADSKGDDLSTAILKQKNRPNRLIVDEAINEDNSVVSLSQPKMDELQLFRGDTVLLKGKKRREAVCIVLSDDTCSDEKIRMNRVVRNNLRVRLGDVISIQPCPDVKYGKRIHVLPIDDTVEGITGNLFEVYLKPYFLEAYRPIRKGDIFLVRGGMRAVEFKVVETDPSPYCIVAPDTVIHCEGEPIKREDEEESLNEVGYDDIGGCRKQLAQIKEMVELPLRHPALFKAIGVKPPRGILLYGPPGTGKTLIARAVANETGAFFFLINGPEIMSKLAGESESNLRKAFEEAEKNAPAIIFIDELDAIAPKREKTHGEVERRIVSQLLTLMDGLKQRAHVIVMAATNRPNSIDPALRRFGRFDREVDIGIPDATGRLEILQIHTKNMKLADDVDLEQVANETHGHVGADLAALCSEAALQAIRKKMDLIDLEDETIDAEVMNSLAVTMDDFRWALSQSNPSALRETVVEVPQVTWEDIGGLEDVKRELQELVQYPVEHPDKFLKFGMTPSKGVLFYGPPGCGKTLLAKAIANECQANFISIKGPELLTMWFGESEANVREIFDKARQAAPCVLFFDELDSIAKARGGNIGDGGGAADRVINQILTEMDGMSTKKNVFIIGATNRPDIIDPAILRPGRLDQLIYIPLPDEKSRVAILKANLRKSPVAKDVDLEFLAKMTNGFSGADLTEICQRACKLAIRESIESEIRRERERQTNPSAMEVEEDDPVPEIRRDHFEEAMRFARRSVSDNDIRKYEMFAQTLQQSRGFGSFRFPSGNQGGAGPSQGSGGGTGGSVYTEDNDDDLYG
eIF4E-4G inh – inhibitors of eIF4E and eIF4G interaction in translation initiation; P63073+Q04637; TR-FRET eIF4E-eIF4GI(517-606) binding, 2 h; 0.37% of 220,000 active; inhibition, % at 21.7 µM;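 active = inhibition above about 30%, limit read from the data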;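 also: 0% = full FRET control wells and 100% = background wells lacking eIF4GI fragment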
SUMO HTRF inh – blocks human SUMOylation mediated by UBC9; inhibition, % at 35 µM; 0.36% of 290,000 active; HTRF SUMOylation assay, SAE1/SAE2 + UBC9, in vitro; AID 2006; in the data active = inhibition above about 50%, passing the limit was not always enough
p47phox inh – inhibitors of human p47phox binding; AID 1274; 0.53% of 220,000 active; P14598; p47phox/p22phox peptide binding, fluorescence polarization, 2 h; inhibition, % at 24.7 µM;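 active = inhibition above about 30%, limit read from the data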;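 also: 0% = p47phox with labelled peptide and 100% = labelled peptide alone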
Tb MetRS conf – confirmation of Trypanosoma brucei MetRS inhibitors; AID 624412; 93% of 1,400 active; shares compounds with TbMetRS inhib; T. brucei MetRS enzyme, luminescence (ATP depletion); inhibition, % at 11.9 µM; in the data active = inhibition above about 7%
Jurkat tox – counter-screen for T. brucei MetRS inhibitors: Jurkat cell cytotoxicity; AID 624413; 12% of 1,400 active; Jurkat cells viability, ATP luminescence; inhibition, % at 8.3 µM; shares compounds with TbMetRS inhib;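 also: 0% = vehicle and 100% = reference inhibitor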
TbMetRS FP orth – orthogonal test for Trypanosoma brucei MetRS inhibitors | purified T. brucei MetRS, fluorescence polarization | inhibition, % at 11.9 µM | shares compounds with TbMetRS inhib | AID 651607 | 44% of 1,400 active; in the data active = inhibition above about 17%;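 also: 0% = vehicle wells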
* marks the source's active call; other numbers are inactive results; · = no result shown; ! = not confirmed by another sample. Sampled rows, rich in hits. Any-hit rate of the full collection: about 1.6%. Rule as the data show it, unless noted: active = inhibition above about 15%; inactive = the rest.

SMILES	TbMetRS inhib	14-3-3 Bad PPI	p97 inhibitor	eIF4E-4G inh	SUMO HTRF inh	p47phox inh	Tb MetRS conf	Jurkat tox	TbMetRS FP orth
Cc1ccc2nc(SCC(=O)Nc3cccc(S(N)(=O)=O)c3)[nH]c2c1	1	1	4	-15	-11	-3	·	·	·
CCOC(=O)CN(C(=O)CSc1nnc(COc2ccc(OC)cc2)n1C)c1ccccc1	0	1	1	-2	31	-4	·	·	·
O=C(CSc1nnc2c(n1)[nH]c1ccccc12)Nc1ccc2c(c1)OCO2	76*	22	1	-10	28	-6	83*	6	71*
COc1ccc(N2C[C@H](CSC)[C@@H](CC(=O)Nc3ccc(Br)cc3)C2=O)cc1	19*	·	·	·	·	·	43*	0	19*
CC(C)(C)OC(=O)N1CCC[C@H]1C(=O)NCc1ccc(Cl)cc1Cl	5.7*	-5	1	-1	10	4	14*	1	2
O=C(N/N=C/c1ccc(-c2cccc([N+](=O)[O-])c2)o1)c1ccccc1O	0	19	0	16	·	19	·	·	·
Clc1ccc(CN2C3=NCCN3c3ccccc32)cc1Cl	7.4*	-4	0	-8	14	-4	12*	16*	1
O=c1c(Cc2ccc(Cl)cc2Cl)c(O)ccn1CC(F)(F)F	9.0*	·	·	·	-5	·	14*	4	6
COc1ccc(S(=O)(=O)Nc2c(C)cccc2C)cc1-n1cnnn1	5.9*	·	·	·	-2	·	3	-6	1
Clc1ccccc1-c1cc2nc(NCc3ccco3)ccn2n1	0	·	·	·	·	·	·	·	·
Cc1ccc(NC(=S)NNC(=O)C2CC2c2ccc(C)cc2)cc1 (centres undefined)	4	-13	-7	1	-111	-24	·	·	·
Cc1ccccc1-c1cnc(C(O)c2ccc(Cl)cc2C)[nH]1 (centres undefined)	0	·	·	·	·	·	·	·	·
Cc1cc(NS(=O)(=O)c2ccc(Nc3nc(-c4ccc(O)cc4)cs3)cc2)no1	5.7*	-11	6	6	16	-23	11*	-1	0
CC(=O)Nc1ccc(NC2=C/C(=N/S(=O)(=O)c3cccs3)c3ccccc3C2=O)cc1	3	20	8	-4	·	7	·	·	·
CCN(C[C@H]1N[C@@](C)(C(=O)OC)[C@H]2C(=O)N(C)C(=O)[C@@H]12)S(=O)(=O)c1ccc(F)cc1	-3	·	·	·	·	·	·	·	·
CC(Sc1ccsc1[N+](=O)[O-])C(=O)NCCc1ccc(Cl)cc1 (centres undefined)	-1	-3	-2	7	21	4	·	·	·
Cn1c2ccccc2c2cc(/C=N/NC(=O)c3cc(O)cc(O)c3)ccc21	0	·	·	·	12	·	·	·	·
O=C(NCc1nc2ccccc2[nH]1)C1=C[C@H](c2ccc(C(F)(F)F)cc2)C[C@H](OCCCCO)O1	31*	·	·	·	·	·	69*	9	38*
O=C(C1=C(O)C(=O)N(c2ccccc2)C1c1ccc([N+](=O)[O-])cc1)c1cccs1 (centres undefined)	0	-5	3	1	8	-3	·	·	·
Cc1ccc(S(=O)(=O)N2[C@H](CC(=O)c3cccc4ccccc34)OC[C@@H]2C)cc1	-1	·	·	·	·	·	·	·	·
CC(=O)c1ccc(OC(=O)COc2ccccc2)cc1	0	·	·	·	3	·	·	·	·
CC(C)NC(=O)Nc1ccc2c(c1)C(=O)N([C@H](C)CO)C[C@H](C)[C@@H](CN(C)S(C)(=O)=O)O2	0	·	·	·	·	·	·	·	·
COc1ccc(CCN2C(=S)N(C)C(=O)C2CC(=O)Nc2ccc(OC)cc2)cc1 (centres undefined)	44*	-1	-1	-1	-26	-6	62*	-4	31*
O=C(NC1CCCCC1)N(Cc1nc2ccccc2c(=O)[nH]1)C1CCCCC1	-1	36	-2	24	15	-8	·	·	·
O=C(O)CSc1nnc2c(n1)[nH]c1ccccc12	1	-1	3	-3	5	0	·	·	·
SMILES	TbMetRS inhib	14-3-3 Bad PPI	p97 inhibitor	eIF4E-4G inh	SUMO HTRF inh	p47phox inh	Tb MetRS conf	Jurkat tox	TbMetRS FP orth
O=C(c1ccccc1)c1ccc(-n2cnnc2)c([N+](=O)[O-])c1	24*	·	·	·	3	·	44*	1	26*
N#Cc1nc(COc2ccc(Br)cc2)oc1NCCCn1ccnc1	30*	-6	3	-2	8	9	53*	7	31*
CCN1C(=O)C(CC(=O)Nc2ccc(OC)cc2)N(CCc2ccc(F)cc2)C1=S (centres undefined)	39*	-9	2	-3	-2	-9	46*	9	33*
O=C(c1cc(-c2ccncc2)nc2ccc(Br)cc12)N1CCN(Cc2ccc3c(c2)OCO3)CC1	-1	-11	-1	-3	-7	-11	·	·	·
CCCCN(C)Cc1c(C)[nH]c2ccc(C)cc2c1=O	10*	-3	1	0	4	-18	21*	-4	6
C[C@H](O)[C@@H]1C(=O)N2CCc3c([nH]c4ccccc34)[C@@H]2C[C@@H]1N(C)C(=O)c1cc(Cl)cc(Cl)c1	13*	·	·	·	·	·	46*	0	20*
O=C(Cn1sc2ccccc2c1=O)Nc1ccccc1	-1	·	·	·	·	·	·	·	·
COCC(=O)N1C[C@H](C)[C@H](OC)CN(C)C(=O)c2cc(NC(=O)Nc3cccc(F)c3)ccc2OC[C@@H]1C	34*	·	·	·	·	·	43*	-3	18*
COc1ccc(Br)cc1S(=O)(=O)NCc1ccccn1	1	·	·	·	15	·	·	·	·
O=C(CSc1nc2ccccc2[nH]1)Nc1nc(-c2cccc(Br)c2)cs1	0	2	-4	-2	-20	-26	·	·	·
CCc1cccc(NC(=O)Cn2c(=O)oc3cc(S(=O)(=O)N4CCOCC4)ccc32)c1	7.0*	7	1	3	-2	-5	12*	0	3
O=C(NCC(O)c1nc2ccccc2[nH]1)c1cc2ccccc2[nH]1 (centres undefined)	51*	·	·	·	·	·	68*	0	40*
COc1ccccc1CNC(=O)COC(=O)c1ccc(Cl)c(N)c1	3	-7	-1	3	18	-12	·	·	·
COCCNC(=O)c1onc(CSc2ccc(F)c(F)c2)c1C(=O)NCCOC	0	·	·	·	·	·	·	·	·
CC1CC(C)CN(CCCNC(=O)COc2cc(=O)n(C)c3ccccc23)C1 (centres undefined)	-1	0	2	4	3	-5	·	·	·
CN(c1ccccc1)S(=O)(=O)c1cccc(NC(=O)c2ccc(Cl)c([N+](=O)[O-])c2)c1	3	·	·	·	·	·	·	·	·
CCOC(=O)COc1cc(N2C(=O)CSCC2=O)c(Cl)cc1Cl	0	-4	-6	-1	-35	-8	·	·	·
CCOC(=O)c1ccc2c(c1)NCc1cccc(OC)c1O2	5.8*	-2	-3	0	10	-19	11*	11	9
